Laboratory results taken from ChEMBL document CHEMBL4480395, “Pros and cons of virtual screening based on public "Big Data": In silico mining for new bromodomain inhibitors” (Eur J Med Chem, 2019).

Columns and labels:
[1] = target: T1, Bromodomain-containing protein 4 (Homo sapiens, UniProt O60885); assay: Binding affinity to N-terminal His6-tagged BRD4 bromodomain 1 (44 to 168 residues) (unknown origin) assessed as change in melting temperature at 20 uM measured after 1 hr by Sypro orange dye based differential scanning fluorimetry
Summary of the method: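 Ligand binding was read by differential scanning fluorimetry: a fluorescent dye reports protein core exposure during heat denaturation, and the value is the shift in protein denaturation temperature (ΔTm) with compound present.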

[2] = target: T1, Bromodomain-containing protein 4; assay: Inhibition of BRD4 (unknown origin) measured after 2 hrs by TR-FRET assay

Compound | ΔTm [1] | IC50 [2]
CC(C(=O)Nc1ccc2nnc(C3CCC3)n2c1)n1cncn1 (stereo not drawn) | 1.49 °C | 
COc1ccc(-n2ccc(C(=O)Nc3cc(Cl)c(=O)n(C)c3)n2)cc1 | 1.08 °C | 
Cc1noc(C)c1CSCC(=O)c1c(C)[nH]c2ccccc12 | 1.36 °C | 
Cc1nnc2ccc(N(C)Cc3ccc([S+](C)[O-])cc3)nn12 (stereo not drawn) | 1.8 °C | 
COCCc1ccccc1NC(=O)NC(c1ccccc1)c1n[nH]c(C)n1 (stereo not drawn) | 1.26 °C | 
Cc1nnc2c(NCc3cnn(-c4ccc(Cl)cc4)c3)nccn12 | 1.86 °C | 
CCC(C)C1NC(=O)N(CC(C)c2c(C)noc2C)C1=O (stereo not drawn) | 2.12 °C | 
Cc1nnc2ccc(N3CCN(C(=O)c4csc(-c5ccccc5F)n4)CC3)nn12 | 1.72 °C | 
Cc1nnc2ccc(NCc3cn(-c4ccccc4)nc3C(C)C)nn12 | 2.66 °C | 11.7 µM
O=C(CCc1ncc(-c2ccc(Cl)cc2Cl)o1)NCCc1nnc2ccccn12 | 1.21 °C | 
COCCCOc1cc(C)ccc1CNc1ccc2nnc(C)n2n1 | 1.56 °C | 
c1cnn(-c2ccc(CNc3ccc4nnc(C5CC5)n4n3)cc2)c1 | 0.76 °C | 63.3 µM
Cc1noc(C)c1CC(=O)Nc1nc(-c2c(C)[nH]c3ccccc23)cs1 | 1.86 °C | 19.5 µM
Cc1nn(CCO)c(C)c1CNC(c1ccccc1)c1nccn1C (stereo not drawn) | 1.09 °C | 
Cc1noc(C)c1CNC(=O)Nc1cccc(-c2ccc(Cl)c(Cl)c2)c1 | 1.56 °C | 
Cc1noc(C)c1COc1ccccc1C(=O)NC(c1ccccc1)c1ccccc1 | 0.93 °C | 
COCCN(C)c1ccccc1CNc1ccc2nnc(C)n2n1 | 1.1 °C | 107 µM
Cc1nnc2ccc(NCc3ccnc(OC4CCCC4)c3)nn12 | 1.69 °C | 
Cc1nn(C2CCS(=O)(=O)C2)c(C)c1CN(C)C(=O)CC(c1ccccc1)c1ccccc1 (stereo not drawn) | 1.82 °C | 160 µM
Cc1nnc2ccc(NCc3ccc(OC4CCCC4)nc3)nn12 | 1.89 °C | 
Cc1noc(C)c1NC(=O)N1CCCCC1c1ncc[nH]1 (stereo not drawn) | 1.76 °C | 
Cc1cc(-c2cc(C(=O)NC3CCC(CO)CC3)c3c(C)noc3n2)c(C)o1 (stereo not drawn) | 2.82 °C | 24.9 µM
CCn1c(SC(C(=O)NCc2cccnc2)C(C)C)nnc1-c1cccs1 (stereo not drawn) | 1.6 °C | 8.81 µM
Cc1n[nH]c(C)c1CNCc1c(C)nn(Cc2ccccc2)c1C | 1.6 °C | 33.2 µM
Cc1cc(C(=O)N(C)C(c2ccccc2)c2ccccn2)c2c(C)nn(C(C)(C)C)c2n1 (stereo not drawn) | 1.49 °C | 
Cc1c(C2OCCC2NCc2cc(-c3cnn(C)c3)no2)cnn1C (stereo not drawn) | 2.02 °C | 
CC(Sc1nc(-c2cccs2)n[nH]1)C(=O)N1CCCc2ccccc21 (stereo not drawn) | 1.78 °C | 
Cc1nnc2ccc(NC3CCCc4cc(OC(F)F)ccc43)nn12 (stereo not drawn) | 1.7 °C | 
Cc1nn(C)c(C)c1C1C(CNc2nccn3cnnc23)CC(=O)N1C (stereo not drawn) | 1.9 °C | 23.9 µM
